Converted amounts (≈) assume the structure as drawn.
Key:
[1] = system: Candida parapsilosis; test: Antifungal activity against acquired-resistant Candida parapsilosis CAPA2 after 24 hrs by spectrofluorometric analysis; assay type: functional; settings: Lodderomyces parapsilosis, CAPA2, 24 h
[2] = system: Candida albicans; test: Antifungal activity against fluconazole-resistant Candida albicans DSY292 after 24 hrs by spectrofluorometric analysis; assay type: functional; settings: DSY292, 24 h
[3] = system: Candida albicans; test: Antifungal activity against fluconazole-susceptible Candida albicans CAAL97 after 24 hrs by spectrofluorometric analysis; assay type: functional; settings: CAAL97, 24 h
[4] = system: Candida albicans; test: Antifungal activity against fluconazole-susceptible Candida albicans CAAL93 after 24 hrs by spectrofluorometric analysis; assay type: functional; settings: CAAL93, 24 h
[5] = system: Aspergillus fumigatus; test: Antifungal activity against Aspergillus fumigatus ASFU7 after 48 hrs by M38 method; assay type: functional; settings: ASFU7, 48 h
[6] = system: Pichia kudriavzevii; test: Antifungal activity against Candida krusei CAKR7 after 24 hrs by spectrofluorometric analysis; assay type: functional; settings: CAKR7, 24 h
[7] = system: Candida albicans; test: Antifungal activity against fluconazole-resistant Candida albicans DSY735 after 24 hrs by spectrofluorometric analysis; assay type: functional; settings: DSY735, 24 h
[8] = system: Candida parapsilosis; test: Antifungal activity against acquired-resistant Candida parapsilosis CAPA1 after 24 hrs by spectrofluorometric analysis; assay type: functional; settings: Lodderomyces parapsilosis, CAPA1, 24 h
[9] = system: Pichia kudriavzevii; test: Antifungal activity against Candida krusei CAKR8 after 24 hrs by spectrofluorometric analysis; assay type: functional; settings: CAKR8, 24 h
[10] = system: Nakaseomyces glabratus; test: Antifungal activity against Candida glabrata CAGL2 after 24 hrs by spectrofluorometric analysis; assay type: functional; settings: CAGL2, 24 h
[11] = system: Aspergillus fumigatus; test: Antifungal activity against Aspergillus fumigatus ASFU17 after 48 hrs by M38 method; assay type: functional; settings: ASFU17, 48 h
[12] = system: Aspergillus fumigatus; test: Antifungal activity against Aspergillus fumigatus ASFU13 after 48 hrs by M38 method; assay type: functional; settings: ASFU13, 48 h
[13] = system: Aspergillus fumigatus; test: Antifungal activity against Aspergillus fumigatus ASFU19 after 48 hrs by M38 method; assay type: functional; settings: ASFU19, 48 h
[14] = system: Aspergillus fumigatus; test: Antifungal activity against Aspergillus fumigatus ASFU20 after 48 hrs by M38 method; assay type: functional; settings: ASFU20, 48 h
[15] = system: Aspergillus fumigatus; test: Antifungal activity against Aspergillus fumigatus ASFU23 after 48 hrs by M38 method; assay type: functional; settings: ASFU23, 48 h
[16] = target: T1, Lanosterol 14-alpha demethylase (Candida albicans (strain SC5314 / ATCC MYA-2876) (Yeast), UniProt P10613); test: Inhibition of CYP51 in fluconazole-susceptible Candida albicans CAAL93 assessed as episterol level at 4.5 ng/mL after 2 hrs; design: scale not given: the % may be the effect or the level left
[17] = target: T1, Lanosterol 14-alpha demethylase; test: Inhibition of CYP51 in fluconazole-susceptible Candida albicans CAAL93 assessed as eburicol level at 22 ng/mL after 2 hrs; design: scale not given: the % may be the effect or the level left
[18] = target: T1, Lanosterol 14-alpha demethylase; test: Inhibition of CYP51 in fluconazole-susceptible Candida albicans CAAL93 assessed as eburicol level at 4.5 ng/mL after 2 hrs; design: scale not given: the % may be the effect or the level left
[19] = Antifungal activity against Rhizomucor pusillus RHPU1 after 48 hrs by broth microdilution test; assay type: functional
[20] = Antifungal activity against Scedosporium sp. SCSP1 after 48 hrs by broth microdilution test; assay type: functional
[21] = system: Candida albicans; test: Antifungal activity against fluconazole-susceptible Candida albicans CAAL93 infected in Swiss mouse assessed as host survival at 15 mg/kg, po qd for 5 days measured after 13 days; assay type: functional
Method in brief: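 Transiently neutropenic Swiss mice were infected intravenously with C. albicans CAAL93 blastoconidia. Oral dosing began 1 h post-infection at 15 mg/kg body weight, in 5% DMSO, once daily for 5 consecutive days. Controls received 100 μL 0.9% saline with 5% DMSO. The read-out was survival rate on day 13 after infection, compared by log-rank test.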

[22] = target: T1, Lanosterol 14-alpha demethylase; test: Inhibition of CYP51 in fluconazole-susceptible Candida albicans CAAL93 assessed as ergosterol level after 2 hrs
[23] = target: T1, Lanosterol 14-alpha demethylase; test: Inhibition of CYP51 in fluconazole-susceptible Candida albicans CAAL93 assessed as zymosterol level at 4.5 ng/mL after 2 hrs; design: scale not given: the % may be the effect or the level left
[24] = system: Rhizomucor miehei; test: Antifungal activity against Rhizomucor miehei RHMI1 after 48 hrs by broth microdilution test
[25] = target: T1, Lanosterol 14-alpha demethylase; test: Inhibition of CYP51 in fluconazole-susceptible Candida albicans CAAL93 assessed as ergosterol level at 22 ng/mL after 2 hrs; design: scale not given: the % may be the effect or the level left
[26] = target: T1, Lanosterol 14-alpha demethylase; test: Inhibition of CYP51 in fluconazole-susceptible Candida albicans CAAL93 assessed as lanosterol level at 4.5 ng/mL after 2 hrs; design: scale not given: the % may be the effect or the level left
[27] = target: T1, Lanosterol 14-alpha demethylase; test: Inhibition of CYP51 in fluconazole-susceptible Candida albicans CAAL93 assessed as 14-methyfecosterol level at 4.5 ng/mL after 2 hrs; design: scale not given: the % may be the effect or the level left
[28] = target: T1, Lanosterol 14-alpha demethylase; test: Inhibition of CYP51 in fluconazole-susceptible Candida albicans CAAL93 assessed as 14-methyfecosterol level at 22 ng/mL after 2 hrs; design: scale not given: the % may be the effect or the level left
[29] = target: T1, Lanosterol 14-alpha demethylase; test: Inhibition of CYP51 in fluconazole-susceptible Candida albicans CAAL93 assessed as ergosterol level at 4.5 ng/mL after 2 hrs; design: scale not given: the % may be the effect or the level left
[30] = target: T1, Lanosterol 14-alpha demethylase; test: Inhibition of CYP51 in fluconazole-susceptible Candida albicans CAAL93 assessed as lanosterol level at 22 ng/mL after 2 hrs; design: scale not given: the % may be the effect or the level left
[31] = target: T1, Lanosterol 14-alpha demethylase; test: Inhibition of CYP51 in fluconazole-susceptible Candida albicans CAAL93 assessed as 14-methylepisterol level at 4.5 ng/mL after 2 hrs; design: scale not given: the % may be the effect or the level left
[32] = target: T1, Lanosterol 14-alpha demethylase; test: Inhibition of CYP51 in fluconazole-susceptible Candida albicans CAAL93 assessed as 14-methyl-3,6-diol level at 22 ng/mL after 2 hrs; design: scale not given: the % may be the effect or the level left
[33] = target: T1, Lanosterol 14-alpha demethylase; test: Inhibition of CYP51 in fluconazole-susceptible Candida albicans CAAL93 assessed as 14-methylepisterol level at 22 ng/mL after 2 hrs; design: scale not given: the % may be the effect or the level left

T1 sequence (P10613 whole entry): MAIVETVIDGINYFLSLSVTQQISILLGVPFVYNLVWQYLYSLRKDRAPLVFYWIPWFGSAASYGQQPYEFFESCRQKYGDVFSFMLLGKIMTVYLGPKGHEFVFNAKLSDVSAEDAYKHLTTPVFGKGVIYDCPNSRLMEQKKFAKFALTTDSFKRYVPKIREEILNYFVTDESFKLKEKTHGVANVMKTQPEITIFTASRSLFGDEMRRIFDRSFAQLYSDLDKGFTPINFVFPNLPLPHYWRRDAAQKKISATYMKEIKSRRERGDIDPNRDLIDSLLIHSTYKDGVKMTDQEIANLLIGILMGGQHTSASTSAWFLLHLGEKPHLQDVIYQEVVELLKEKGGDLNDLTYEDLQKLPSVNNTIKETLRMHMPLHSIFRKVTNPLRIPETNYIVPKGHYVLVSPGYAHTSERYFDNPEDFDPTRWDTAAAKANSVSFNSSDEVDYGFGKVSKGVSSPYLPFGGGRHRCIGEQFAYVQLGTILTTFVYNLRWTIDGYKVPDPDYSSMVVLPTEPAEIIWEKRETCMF

C[C@@H](n1cnc2ccc3ncsc3c2c1=O)[C@](O)(Cn1cncn1)c1ccc(F)cc1F
MIC [1]: < 0.001 µg/mL | MIC [2]: 5 µg/mL (≈ 11 µM) | MIC [3]: < 0.001 µg/mL | MIC [4]: 0.003 µg/mL (≈ 0.0066 µM) | MIC [5]: > 43 µg/mL | MIC [6]: 5 µg/mL (≈ 11 µM) | MIC [7]: 1.43 µg/mL (≈ 3.15 µM) | MIC [8]: 0.006 µg/mL (≈ 0.0132 µM) | MIC [9]: 2.5 µg/mL (≈ 5.5 µM) | MIC [10]: 0.095 µg/mL (≈ 0.209 µM)

CCC(C)n1ncn(-c2ccc(N3CCN(c4ccc(OCC5COC(Cn6cncn6)(c6ccc(Cl)cc6Cl)O5)cc4)CC3)cc2)c1=O (centres undefined) [ITRACONAZOLE]
MIC [11]: > 71 µg/mL | MIC [12]: > 71 µg/mL | MIC [5]: 0.42 µg/mL (≈ 0.595 µM) | MIC [13]: > 71 µg/mL | MIC [14]: > 71 µg/mL | MIC [15]: > 71 µg/mL

C[C@@H](n1cnc2cc3scnc3cc2c1=O)[C@](O)(Cn1cncn1)c1ccc(F)cc1F
Activity [16]: 2.9% | Activity [17]: 20.4% | Activity [18]: 4.4% | MIC [19]: 1 µg/mL (≈ 2.2 µM) | MIC [1]: 0.127 µg/mL (≈ 0.279 µM) | MIC [20]: 1 µg/mL (≈ 2.2 µM) | survival at 15 mg/kg [21]: 75% | MIC [2]: 0.94 µg/mL (≈ 2.07 µM) | inhibition (INH) [22]: Dose-dependent effect | Activity [23]: 2% | MIC [24]: 2 µg/mL (≈ 4.4 µM) | MIC [3]: < 0.001 µg/mL | Activity [25]: 5.4% | Activity [26]: 29.9% | Activity [27]: 3.8% | MIC [11]: 2.2 µg/mL (≈ 4.84 µM) | MIC [12]: 3.1 µg/mL (≈ 6.82 µM) | Activity [28]: 11.4% | MIC [4]: 0.011 µg/mL (≈ 0.0242 µM) | Activity [29]: 51.1% | MIC [5]: 0.28 µg/mL (≈ 0.616 µM) | MIC [6]: 0.182 µg/mL (≈ 0.4 µM) | MIC [13]: 2.1 µg/mL (≈ 4.62 µM) | MIC [14]: 4.5 µg/mL (≈ 9.9 µM) | MIC [7]: 0.118 µg/mL (≈ 0.26 µM) | MIC [15]: 0.27 µg/mL (≈ 0.594 µM) | MIC [8]: 0.013 µg/mL (≈ 0.0286 µM) | Activity [30]: 41.6% | Activity [31]: 5.9% | MIC [9]: < 0.005 µg/mL | Activity [32]: 5.4% | MIC [10]: 0.068 µg/mL (≈ 0.15 µM) | Activity [33]: 15.7%

OC(Cn1cncn1)(Cn1cncn1)c1ccc(F)cc1F [FLUCONAZOLE]
MIC [1]: > 30 µg/mL | MIC [2]: 21 µg/mL (≈ 68.6 µM) | MIC [3]: 0.018 µg/mL (≈ 0.0588 µM) | MIC [4]: 0.062 µg/mL (≈ 0.202 µM) | MIC [6]: > 30 µg/mL | MIC [7]: 11 µg/mL (≈ 35.9 µM) | MIC [8]: > 30 µg/mL | MIC [9]: 12.9 µg/mL (≈ 42.1 µM) | MIC [10]: 7.7 µg/mL (≈ 25.1 µM)

C[C@@H](c1ncncc1F)[C@](O)(Cn1cncn1)c1ccc(F)cc1F [VORICONAZOLE]
MIC [19]: 2 µg/mL (≈ 5.73 µM) | MIC [1]: 0.905 µg/mL (≈ 2.59 µM) | MIC [20]: 0.125 µg/mL (≈ 0.358 µM) | MIC [2]: 1.1 µg/mL (≈ 3.15 µM) | MIC [24]: 8 µg/mL (≈ 22.9 µM) | MIC [3]: < 0.003 µg/mL | MIC [11]: 0.25 µg/mL (≈ 0.716 µM) | MIC [12]: < 0.35 µg/mL | MIC [4]: 0.005 µg/mL (≈ 0.0143 µM) | MIC [5]: 0.15 µg/mL (≈ 0.429 µM) | MIC [6]: 0.549 µg/mL (≈ 1.57 µM) | MIC [13]: 3 µg/mL (≈ 8.59 µM) | MIC [14]: < 0.35 µg/mL | MIC [7]: 0.101 µg/mL (≈ 0.289 µM) | MIC [15]: 0.18 µg/mL (≈ 0.515 µM) | MIC [8]: 0.925 µg/mL (≈ 2.65 µM) | MIC [9]: < 0.003 µg/mL | MIC [10]: 0.061 µg/mL (≈ 0.175 µM)

C[C@@H](n1cnc2cc(Cl)ccc2c1=O)[C@](O)(Cn1cncn1)c1ccc(F)cc1F [ALBACONAZOLE]
MIC [19]: 0.5 µg/mL (≈ 1.16 µM) | MIC [1]: 0.011 µg/mL (≈ 0.0255 µM) | MIC [20]: 0.5 µg/mL (≈ 1.16 µM) | MIC [2]: < 0.043 µg/mL | MIC [24]: 1 µg/mL (≈ 2.32 µM) | MIC [3]: < 0.001 µg/mL | MIC [11]: 2.1 µg/mL (≈ 4.86 µM) | MIC [12]: 1.1 µg/mL (≈ 2.55 µM) | MIC [4]: 0.003 µg/mL (≈ 0.00695 µM) | MIC [5]: 0.23 µg/mL (≈ 0.533 µM) | MIC [6]: 0.022 µg/mL (≈ 0.0509 µM) | MIC [13]: 2 µg/mL (≈ 4.63 µM) | MIC [14]: 1.2 µg/mL (≈ 2.78 µM) | MIC [7]: 0.063 µg/mL (≈ 0.146 µM) | MIC [15]: 0.22 µg/mL (≈ 0.509 µM) | MIC [8]: 0.018 µg/mL (≈ 0.0417 µM) | MIC [9]: 0.005 µg/mL (≈ 0.0116 µM) | MIC [10]: 0.065 µg/mL (≈ 0.151 µM)

From ChEMBL document CHEMBL2321793, “Discovery of a novel broad-spectrum antifungal agent derived from albaconazole” (ACS Med Chem Lett, 2013)
